Assays:
[1] = Thiobarbituric acid reactive substances; settings: BHTE units; X = EO or compound
Procedure, shortened: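 TBARS formation by oxidation measured in soybean lecithin homogenate as lipid-rich medium, by a published method, in triplicate. Values are expressed as μmol BHTE/mL EO, mean ± SD, with ANOVA/Tukey's HSD (p < 0.05).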

[2] = DPPH radical scavenging capacity; settings: TEAC units; X = EO or compound
Procedure, shortened: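 DPPH radical scavenging by essential oils and individual components, by a published method, in triplicate. Values are expressed as μmol TE/mL EO and given as mean ± SD, with ANOVA/Tukey's HSD at p < 0.05.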

[3] = ABTS radical cation bleaching assay; settings: TEAC units; X = EO or compound
Procedure, shortened: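 ABTS radical cation (ABTS•+) bleaching by essential oils and their individual components, run in triplicate by a published method. Results are given as mean ± SD, compared by ANOVA with Tukey's HSD (p < 0.05).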

[4] = Reducing power; settings: AAE units; X = EO or compound
Procedure, shortened: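 Reduction of potassium ferricyanide by the oils and individual components, by a published method, in triplicate. Results are reported as ascorbic acid equivalents per volume of EO, mean ± SD, with ANOVA/Tukey's HSD (p < 0.05).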

[5] = Chelating power; settings: for ChP: EDTAE units, X = EO or compound
Procedure, shortened: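 Ferrous ion chelation by essential oils and their major components, by a published method, in triplicate. Results are expressed as EDTA equivalents per volume of EO, mean ± SD, with ANOVA/Tukey's HSD (p < 0.05).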

[6] = biological target: T1, lipoxygenase (LOX) (linoleate:oxygen oxidoreductase, EC 1.13.11.12) (Glycine max, UniProt P08170); test: Lipoxygenase; type: biochemical, Glycine max (soybean); settings: soybean LOX, linoleic acid substrate, 25 °C; mean ± SD
T1 sequence (P08170 1-839): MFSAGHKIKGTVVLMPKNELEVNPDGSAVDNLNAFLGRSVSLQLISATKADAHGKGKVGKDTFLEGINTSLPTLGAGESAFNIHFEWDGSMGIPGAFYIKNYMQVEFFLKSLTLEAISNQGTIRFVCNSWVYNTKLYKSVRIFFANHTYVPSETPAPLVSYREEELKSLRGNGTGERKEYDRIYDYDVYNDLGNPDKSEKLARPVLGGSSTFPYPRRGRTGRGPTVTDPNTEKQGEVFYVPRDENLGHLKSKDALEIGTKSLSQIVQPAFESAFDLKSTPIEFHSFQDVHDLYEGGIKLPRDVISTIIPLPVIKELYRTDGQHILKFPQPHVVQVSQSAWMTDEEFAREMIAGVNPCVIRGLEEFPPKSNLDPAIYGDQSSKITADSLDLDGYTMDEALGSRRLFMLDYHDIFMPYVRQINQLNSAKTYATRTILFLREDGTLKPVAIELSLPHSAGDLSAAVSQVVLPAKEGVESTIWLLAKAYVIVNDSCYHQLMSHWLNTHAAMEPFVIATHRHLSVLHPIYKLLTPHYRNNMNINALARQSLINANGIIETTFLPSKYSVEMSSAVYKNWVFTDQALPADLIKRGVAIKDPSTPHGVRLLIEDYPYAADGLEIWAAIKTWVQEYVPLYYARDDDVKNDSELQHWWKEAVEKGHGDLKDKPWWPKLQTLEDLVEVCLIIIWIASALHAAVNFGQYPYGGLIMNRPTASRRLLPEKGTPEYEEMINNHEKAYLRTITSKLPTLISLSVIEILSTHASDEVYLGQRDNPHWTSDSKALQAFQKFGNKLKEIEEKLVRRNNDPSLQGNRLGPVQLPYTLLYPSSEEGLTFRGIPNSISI

[7] = Oxygen radical absorption capacity; settings: TEAC units; X = EO or compound
Procedure, shortened: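 Peroxyl radical (ROO) scavenging by the oils and individual components, following a published ORAC method, in triplicate. Data are mean ± SD, with significance by ANOVA/Tukey's HSD (p < 0.05).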

**Q.** What does the source list for `C=C(C)[C@H]1CC=C(C)CC1` [limonene]?
**A.** TBARS [1]: N/D (Activity lower than 0.05 units at a maximum assay concentration of 100 mM); DPPH [2]: N/D (Activity lower than 0.05 units at a maximum assay concentration of 100 mM); ABTS [3]: 3.6 ± 0.2 μmol TE/mL X; RdP [4]: N/D (Activity lower than 0.05 units at a maximum assay concentration of 100 mM); ChP [5]: 36.7 ± 2.3 μmol EDTAE/mL X; LOX inhibitory activity, IC50 of main commercially available compounds [6]: 58 ± 5 μL (Compound)/L; ORAC [7]: 0.8 ± 0.1 μmol TE/μL X

**Q.** With `C=CC(C)(O)CCC=C(C)C` (stereo not shown) [linalool] as the molecule, how does the TBARS [1] read?
**A.** N/D (Activity lower than 0.05 units at a maximum assay concentration of 100 mM)

**Q.** What about the DPPH [2] of the same molecule?
**A.** N/D (Activity lower than 0.05 units at a maximum assay concentration of 100 mM)

**Q.** And the ABTS [3]?
**A.** 0.4 ± 0.0 μmol TE/mL X

**Q.** What about the RdP [4] of the same molecule?
**A.** N/D (Activity lower than 0.05 units at a maximum assay concentration of 100 mM)

**Q.** And the “Chelating power (ChP), result in words” value [5]?
**A.** high ChP

**Q.** What about the ChP [5] of the same molecule?
**A.** 541.6 ± 32.7 μmol EDTAE/mL X

**Q.** What about the “LOX inhibitory activity, IC50 of main commercially available compounds” value (shortened to “LOX inhibitory activity, IC50”) [6] of the same molecule?
**A.** 599 ± 8 μL (Compound)/L

**Q.** And the ORAC [7]?
**A.** 1.9 ± 0.1 μmol TE/μL X

**Q.** Which TBARS [1] does the source give for `Cc1ccc(C(C)C)cc1` [p-cymene] here?
**A.** N/D (Activity lower than 0.05 units at a maximum assay concentration of 100 mM)

**Q.** And the DPPH [2]?
**A.** N/D (Activity lower than 0.05 units at a maximum assay concentration of 100 mM)

**Q.** What about the ABTS [3] of the same molecule?
**A.** 0.6 ± 0.0 μmol TE/mL X

**Q.** And the RdP [4]?
**A.** N/D (Activity lower than 0.05 units at a maximum assay concentration of 100 mM)

**Q.** What about the “Chelating power (ChP), result in words” value [5] of the same molecule?
**A.** high chelating activity

**Q.** And the ChP [5]?
**A.** 124.7 ± 9.8 μmol EDTAE/mL X

**Q.** And the “LOX inhibitory activity, IC50” value [6]?
**A.** 79 ± 5 μL (Compound)/L

**Q.** And the ORAC [7]?
**A.** N/D (Activity lower than 0.05 units at a maximum assay concentration of 100 mM)

**Q.** For `Cc1ccc(C(C)C)c(O)c1` [thymol], which TBARS [1] is on record?
**A.** 869.4 ± 255.2 μmol BHTE/mL X

**Q.** What about the DPPH [2] of the same molecule?
**A.** 34.9 ± 2.1 μmol TE/mL X

**Q.** And the ABTS [3]?
**A.** 6897.1 ± 225.0 μmol TE/mL X

**Q.** What about the RdP [4] of the same molecule?
**A.** 3353.9 ± 133.4 μmol AAE/L X

**Q.** And the “Chelating power (ChP), result in words” value [5]?
**A.** do not show any ChP

**Q.** And the ChP [5]?
**A.** N/D (Activity lower than 0.05 units at a maximum assay concentration of 100 mM)

**Q.** And the “LOX inhibitory activity, IC50” value [6]?
**A.** 23 ± 2 μL (Compound)/L

**Q.** What about the ORAC [7] of the same molecule?
**A.** 2.1 ± 0.1 μmol TE/μL X
